Calls of active or inactive are those of the source. The calls are words filed in the database; no cut-off is given here. A value given as a limit tells only on which side of the number the result lay.

Assay [1] has as its system LAD2. As to the kind of experiment: Inhibition of human LAD2 mast cell activation assessed as compound 48/80-induced degranulation incubated for 30 mins prior to compound 48/80 challenge by beta-hexosaminidase release assay. In kind it is functional, cell-based. In short, it runs like this: (§1)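 Supernatant was incubated with 2 mg/mL p-nitrophenyl-N-acetyl-D-glucosaminide in citrate buffer pH 4.5 for 1 h at 37 °C and stopped with 0.4 M glycine. A405 was read; % release = supernatant/(supernatant + lysate) × 100.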

Assay [2] can be described thus: Ratio of DSCG IC50 to compound IC50 for human LAD2 mast cell. In kind it is functional.
Assay [3] deals with LAD2. As to the kind of experiment: Inhibition of human LAD2 mast cell activation assessed as compound 48/80-induced degranulation at 200 to 400 uM incubated for 30 mins prior to compound 48/80 challenge by beta-hexosaminidase release assay. It counts as functional, cell-based. The procedure, abridged:
as §1

For assay [4], the system named is LAD2. As to the kind of experiment: Inhibition of human LAD2 mast cell activation assessed as compound 48/80-induced degranulation at 200 to 400 uM incubated for 30 mins prior to compound 48/80 challenge by beta-hexosaminidase release assay in presence of UV light. In kind it is functional, cell-based.
Assay [5] deals with LAD2. As to the kind of experiment: Inhibition of human LAD2 mast cell activation assessed as 0.1 uM compound 48/80-induced degranulation incubated for 30 mins prior to compound 48/80 challenge by beta-hexosaminidase release assay. It counts as functional, cell-based. In short, it runs like this:
as §1

Assay [6] deals with LAD2. As to the kind of experiment: Inhibition of human LAD2 mast cell activation assessed as 1.0 uM compound 48/80-induced degranulation incubated for 30 mins prior to compound 48/80 challenge by beta-hexosaminidase release assay. In kind it is functional, cell-based. The procedure, abridged:
as §1

Assay [7] has as its system LAD2. Nature of the assay: Inhibition of human LAD2 mast cell activation assessed as compound 48/80-induced degranulation at 1000 uM incubated for 30 mins prior to compound 48/80 challenge by beta-hexosaminidase release assay. In kind it is functional, cell-based. In short, it runs like this: as §1
In assay [8] the test system is LAD2. As to the kind of experiment: Inhibition of human LAD2 mast cell activation assessed as compound 48/80-induced degranulation at 100 uM incubated for 30 mins prior to compound 48/80 challenge by histamine release assay. It counts as functional, cell-based. The procedure, abridged: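 Supernatant histamine was derivatized: NaOH, then 0.25% o-phthalaldehyde in MeOH for 4 min at room temperature, then HCl. Fluorescence was read at ex 360/em 450 nm; n = 3.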

The test system of assay [9] is LAD2. Nature of the assay: Inhibition of human LAD2 mast cell activation assessed as compound 48/80-induced degranulation at 10 to 20 uM incubated for 30 mins prior to compound 48/80 challenge by beta-hexosaminidase release assay in presence of UV light. In kind it is functional, cell-based.
Assay [10] deals with LAD2. Nature of the assay: Inhibition of human LAD2 mast cell activation assessed as compound 48/80-induced degranulation at 10 to 20 uM incubated for 30 mins prior to compound 48/80 challenge by beta-hexosaminidase release assay. In kind it is functional, cell-based. In short, it runs like this: as §1
Assay [11] relates to LAD2. As to the kind of experiment: Inhibition of human LAD2 mast cell activation assessed as compound 48/80-induced degranulation at 10 uM incubated for 30 mins prior to compound 48/80 challenge by beta-hexosaminidase release assay. It counts as functional, cell-based. In short, it runs like this:
as §1

Take `O=C([O-])c1cc(=O)c2c(OCc3ccc(/N=N/c4ccc(COc5cccc6oc(C(=O)[O-])cc(=O)c56)cc4)cc3)cccc2o1.[Na+].[Na+]`: the IC50 with LAD2 [1] was 28 µM. In addition, the “Ratio IC50” value in [2] is listed as 100.
On to `O=C(O)c1cc(=O)c2cc(/N=N/c3ccc4oc(C(=O)O)cc(=O)c4c3)ccc2o1`, for which the inhibition result in the assay with LAD2 [3] and with LAD2 [4] was “Active” throughout.
In the case of `O=C(O)c1cc(=O)c2cc(/N=N/c3ccc4oc(C(=O)O)cc(=O)c4c3)ccc2o1` (mixture of isomers), the inhibition entry in the assay with LAD2 [3] and in the assay on LAD2 [4] was “Active” throughout.
`O=C(O)c1cc(=O)c2c(OCC(O)COc3cccc4oc(C(=O)O)cc(=O)c34)cccc2o1` [CROMOLYN SODIUM]: the inhibition entry in the assay with LAD2 [5] and in the assay with LAD2 [7] was “Active” in each case. Also, the inhibition result with LAD2 [6] is “inactive”. The IC50 with LAD2 [1] is above 1000 µM. Besides, the outcome with LAD2 [8] was inactive.
`O=C(O)c1cc(=O)c2c(OCc3cccc(/N=N/c4cccc(COc5cccc6oc(C(=O)O)cc(=O)c56)c4)c3)cccc2o1` (mixture of isomers): the inhibition result in the assay on LAD2 [9] and with LAD2 [10] was “Active” in each case.
As to `O=C(O)c1cc(=O)c2c(OCc3cccc(/N=N/c4cccc(COc5cccc6oc(C(=O)O)cc(=O)c56)c4)c3)cccc2o1`, the inhibition result with LAD2 [9], in the assay with LAD2 [10], in the assay with LAD2 [11] and in the assay on LAD2 [8] was “Active” in each case.
Regarding `O=C(O)c1cc(=O)c2c(OCc3ccc(/N=N/c4ccc(COc5cccc6oc(C(=O)O)cc(=O)c56)cc4)cc3)cccc2o1` (mixture of isomers), the inhibition entry in the assay with LAD2 [9] and in the assay on LAD2 [10] was “Active” throughout.
`O=C([O-])c1cc(=O)c2c(OCc3cccc(/N=N/c4cccc(COc5cccc6oc(C(=O)[O-])cc(=O)c56)c4)c3)cccc2o1.[Na+].[Na+]`: in the assay on LAD2 [1], the half-maximal inhibitory concentration (IC50) was 10 µM. Moreover, the “Ratio IC50” value in assay [2] is reported as 100.
Consider `O=C(O)c1cc(=O)c2c(OCc3ccc(/N=N/c4ccc(COc5cccc6oc(C(=O)O)cc(=O)c56)cc4)cc3)cccc2o1`, for which the inhibition entry in the assay on LAD2 [9] and with LAD2 [10] was “Active” throughout.
